Laboratory results reported in ChEMBL document CHEMBL1287679, “Tuning hydrophobicity of highly cationic tetradecameric Gramicidin S analogues using adamantane amino acids” (Bioorg Med Chem, 2010).
Converted amounts (≈) assume the structure as drawn. One block for each molecule: values may come before it. Where a SMILES comes first, the peptide text is derived from it. [ ]: non-standard residue; d: D form. Gly(1-adamantyl) = N[C@H](C(=O)O)C12CC3CC(CC(C3)C1)C2; Orn = NCCC[C@H](N)C(=O)O

Experiments:
Pseudomonas aeruginosa = assay: Antimicrobial activity against Pseudomonas aeruginosa ATCC 27853 by broth dilution method; type: functional
Procedure, shortened: (§1)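 Stored at −70 °C, grown at 35 °C on Columbia sheep-blood agar, then suspended in physiological saline to OD 0.1 AU at 595 nm and diluted 100× in saline. 2 µL inoculum was added to 50 µL cation-adjusted Mueller Hinton II broth. Peptides in methanol (4 g/L stock) were diluted in water, then two-fold in broth (64–1 mg/L). Incubation was 35 °C for 24–48 h. MIC is the lowest concentration inhibiting growth.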

Staphylococcus aureus [1] = assay: Antimicrobial activity against Staphylococcus aureus ATCC 29213 by broth dilution method; type: functional
Procedure, shortened: (§2)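 Frozen (−70 °C) stocks grown at 35 °C on Columbia sheep-blood agar, suspended in physiological saline to OD595 0.1, diluted 100×; 2 µL inoculum into 50 µL cation-adjusted Mueller Hinton II broth in 96-well plates. Peptides dissolved in methanol (4 g/L), diluted in water, two-fold serial dilutions in broth (64–1 mg/L). Incubation at 35 °C, 24–48 h; MIC = lowest concentration inhibiting growth.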

Staphylococcus aureus [2] = assay: Antimicrobial activity against methicillin-resistant Staphylococcus aureus isolate 1110301981 by broth dilution method; type: functional; procedure, shortened: as §2
Escherichia coli = assay: Antimicrobial activity against Escherichia coli ATCC 25922 by broth dilution method; type: functional; procedure, shortened: as §1
Staphylococcus aureus [3] = assay: Antimicrobial activity against methicillin-resistant Staphylococcus aureus N133 by broth dilution method; type: functional; procedure, shortened: as §2
[4] = test system: Staphylococcus epidermidis; assay: Antimicrobial activity against Staphylococcus epidermidis ATCC 12228 by broth dilution method; type: functional; procedure, shortened: as §1
Enterococcus faecalis = assay: Antimicrobial activity against Enterococcus faecalis ATCC 29212 by broth dilution method; type: functional; procedure, shortened: as §1
Bacillus cereus = assay: Antimicrobial activity against Bacillus cereus ATCC 11778 by broth dilution method; type: functional; procedure, shortened: as §1
Staphylococcus aureus [5] = assay: Antimicrobial activity against methicillin-resistant Staphylococcus aureus N229 by broth dilution method; type: functional; procedure, shortened: as §2
Staphylococcus aureus [6] = assay: Antimicrobial activity against methicillin-resistant Staphylococcus aureus ATCC 49775 by broth dilution method; type: functional; procedure, shortened: as §2
[7] = Therapeutic index, concentration required to achieve 100% hemolysis in erythrocyte to MIC for Escherichia coli ATCC 25922; details: erythrocytes
Procedure, shortened: (§3)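 Therapeutic index was taken as the concentration for 100% haemolysis divided by MIC for the given strain.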

[8] = Therapeutic index, concentration required to achieve 100% hemolysis in erythrocyte to MIC for Staphylococcus aureus ATCC 29213; details: erythrocytes; read-out: Ratio; procedure, shortened: as §3
[9] = Toxicity in Erythrocyte assessed as concentration required to achieve 100% hemolysis after 4 hrs; type: cell-based
Procedure, shortened: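 Heparinized fresh blood was centrifuged (1000g, 10 min, 10 °C). Erythrocytes were washed three times in 0.85% saline and diluted to a 1/25 packed volume. Peptides were prepared as a 1.5 mM stock in 30% DMSO/0.5 mM saline and serially two-fold diluted in triplicate rows. 1% Triton-X served as the full-lysis control. Incubation was 37 °C for 4 h, then centrifugation; supernatant was read. Value is the concentration giving 100% lysis.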

Staphylococcus aureus [10] = assay: Antimicrobial activity against community acquired methicillin-resistant Staphylococcus aureus isolate 1110301146 by broth dilution method; type: functional; procedure, shortened: as §2
Staphylococcus aureus [11] = assay: Antimicrobial activity against methicillin-resistant Staphylococcus aureus ATCC 43300 by broth dilution method; type: functional; procedure, shortened: as §2

Compound: CC(C)C[C@@H]1NC(=O)[C@H](CCCN)NC(=O)[C@H](C(C)C)NC(=O)[C@H](CCCN)NC(=O)[C@@H]2CCCN2C(=O)[C@@H](Cc2ccccc2)NC(=O)[C@H](CCCN)NC(=O)[C@H](CC(C)C)NC(=O)[C@H](CCCN)NC(=O)[C@H](C(C)C)NC(=O)[C@H](CCCN)NC(=O)[C@@H]2CCCN2C(=O)[C@@H](Cc2ccccc2)NC(=O)[C@H](CCCN)NC1=O
MIC (Pseudomonas aeruginosa): 64 µg/mL (≈ 40 µM)
MIC (Staphylococcus aureus [1]): 64 µg/mL (≈ 40 µM)
MIC (Staphylococcus aureus [2]): 64 µg/mL (≈ 40 µM)
MIC (Escherichia coli): 32 µg/mL (≈ 20 µM)
MIC (Staphylococcus aureus [3]): > 64 µg/mL
MIC [4]: 8 µg/mL (≈ 5.01 µM)
MIC (Enterococcus faecalis): > 64 µg/mL
MIC (Bacillus cereus): 32 µg/mL (≈ 20 µM)
MIC (Staphylococcus aureus [5]): 64 µg/mL (≈ 40 µM)
MIC (Staphylococcus aureus [6]): 64 µg/mL (≈ 40 µM)
selectivity ratio [7]: 11.7
selectivity ratio [8]: 11.7
Activity [9]: > 500 µM
MIC (Staphylococcus aureus [10]): 64 µg/mL (≈ 40 µM)
MIC (Staphylococcus aureus [11]): > 64 µg/mL

Compound: CC(C)C[C@@H]1NC(=O)[C@H](CCCN)NC(=O)[C@H](C(C)C)NC(=O)[C@H](CCCN)NC(=O)[C@@H]2CCCN2C(=O)[C@@H](Cc2ccccc2)NC(=O)[C@H](CCCN)NC(=O)[C@H](CC23CC4CC(CC(C4)C2)C3)NC(=O)[C@H](CCCN)NC(=O)[C@H](C(C)C)NC(=O)[C@H](CCCN)NC(=O)[C@@H]2CCCN2C(=O)[C@@H](Cc2ccccc2)NC(=O)[C@H](CCCN)NC1=O
MIC (Pseudomonas aeruginosa): 16 µg/mL (≈ 9.47 µM)
MIC (Staphylococcus aureus [1]): 16 µg/mL (≈ 9.47 µM)
MIC (Staphylococcus aureus [2]): 8 µg/mL (≈ 4.73 µM)
MIC (Escherichia coli): 16 µg/mL (≈ 9.47 µM)
MIC (Staphylococcus aureus [3]): 8 µg/mL (≈ 4.73 µM)
MIC [4]: 8 µg/mL (≈ 4.73 µM)
MIC (Enterococcus faecalis): 32 µg/mL (≈ 18.9 µM)
MIC (Bacillus cereus): 8 µg/mL (≈ 4.73 µM)
MIC (Staphylococcus aureus [5]): 16 µg/mL (≈ 9.47 µM)
MIC (Staphylococcus aureus [6]): 8 µg/mL (≈ 4.73 µM)
selectivity ratio [7]: 7.8
selectivity ratio [8]: 7.8
Activity [9]: 125 µM
MIC (Staphylococcus aureus [10]): 16 µg/mL (≈ 9.47 µM)
MIC (Staphylococcus aureus [11]): 8 µg/mL (≈ 4.73 µM)

Compound: CC(C)C[C@@H]1NC(=O)[C@H](CCCCN)NC(=O)[C@H](C(C)C)NC(=O)[C@@H]2CCCN2C(=O)[C@@H](Cc2ccc(O)cc2)NC(=O)[C@H](CC(C)C)NC(=O)[C@H](CCCCN)NC(=O)[C@H](C(C)C)NC(=O)[C@H](CCCCN)NC(=O)[C@H](CC(C)C)NC(=O)[C@@H]2CCCN2C(=O)[C@@H](Cc2ccc(O)cc2)NC(=O)[C@H](C(C)C)NC(=O)[C@H](CCCCN)NC1=O (cyclo(KLKV[dY]PLKVKL[dY]PV))
Activity [9]: 3.9 µM

Compound: NCCC[C@@H]1NC(=O)[C@H](C23CC4CC(CC(C4)C2)C3)NC(=O)[C@H](CCCN)NC(=O)[C@@H]2CCCN2C(=O)[C@@H](Cc2ccccc2)NC(=O)[C@H](CCCN)NC(=O)[C@H](C23CC4CC(CC(C4)C2)C3)NC(=O)[C@H](CCCN)NC(=O)[C@@H]2CCCN2C(=O)[C@@H](Cc2ccccc2)NC1=O (cyclo([Orn][dF]P[Orn][Gly(1-adamantyl)][Orn][dF]P[Orn][Gly(1-adamantyl)]))
MIC (Pseudomonas aeruginosa): 8 µg/mL (≈ 6.03 µM)
MIC (Staphylococcus aureus [1]): 8 µg/mL (≈ 6.03 µM)
MIC (Staphylococcus aureus [2]): 8 µg/mL (≈ 6.03 µM)
MIC (Escherichia coli): 16 µg/mL (≈ 12.1 µM)
MIC (Staphylococcus aureus [3]): 8 µg/mL (≈ 6.03 µM)
MIC [4]: 4 µg/mL (≈ 3.01 µM)
MIC (Enterococcus faecalis): 8 µg/mL (≈ 6.03 µM)
MIC (Bacillus cereus): 8 µg/mL (≈ 6.03 µM)
MIC (Staphylococcus aureus [5]): 8 µg/mL (≈ 6.03 µM)
selectivity ratio [7]: 62.5
selectivity ratio [8]: 62.5
Activity [9]: 500 µM
MIC (Staphylococcus aureus [10]): 8 µg/mL (≈ 6.03 µM)

MIC (Pseudomonas aeruginosa): 32 µg/mL (≈ 20.2 µM)
MIC (Staphylococcus aureus [1]): 16 µg/mL (≈ 10.1 µM)
MIC (Escherichia coli): 64 µg/mL (≈ 40.5 µM)
MIC [4]: 8 µg/mL (≈ 5.06 µM)
MIC (Enterococcus faecalis): 8 µg/mL (≈ 5.06 µM)
MIC (Bacillus cereus): 4 µg/mL (≈ 2.53 µM)
Compound: CC(C)C[C@@H]1NC(=O)[C@H](CCCN)NC(=O)[C@H](C(C)C)NC(=O)[C@@H]2CCCN2C(=O)[C@@H](Cc2ccccc2)NC(=O)[C@H](CC(C)C)NC(=O)[C@H](CCCN)NC(=O)[C@H](C(C)C)NC(=O)[C@H](CCCN)NC(=O)[C@H](CC(C)C)NC(=O)[C@@H]2CCCN2C(=O)[C@@H](Cc2ccccc2)NC(=O)[C@H](C(C)C)NC(=O)[C@H](CCCN)NC1=O (cyclo(L[Orn]V[Orn]L[dF]PV[Orn]L[Orn]V[dF]P))
selectivity ratio [7]: 0.1
selectivity ratio [8]: 0.2
Activity [9]: 3.9 µM
